Sampled rows, rich in hits. Any-hit rate of the full collection: about 2.1%.
PDI inh = PDI (human) enzyme inhibition. P07237. PDI insulin aggregation turbidity, A650, 90 min. inhibition, % at 10 µM. 350,000 tested, 0.052% active. AID 588391;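 active means mean inhibition across replicates of 30% or more, whatever share of single replicates reach that level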
Target sequence (P07237 whole entry, looked up): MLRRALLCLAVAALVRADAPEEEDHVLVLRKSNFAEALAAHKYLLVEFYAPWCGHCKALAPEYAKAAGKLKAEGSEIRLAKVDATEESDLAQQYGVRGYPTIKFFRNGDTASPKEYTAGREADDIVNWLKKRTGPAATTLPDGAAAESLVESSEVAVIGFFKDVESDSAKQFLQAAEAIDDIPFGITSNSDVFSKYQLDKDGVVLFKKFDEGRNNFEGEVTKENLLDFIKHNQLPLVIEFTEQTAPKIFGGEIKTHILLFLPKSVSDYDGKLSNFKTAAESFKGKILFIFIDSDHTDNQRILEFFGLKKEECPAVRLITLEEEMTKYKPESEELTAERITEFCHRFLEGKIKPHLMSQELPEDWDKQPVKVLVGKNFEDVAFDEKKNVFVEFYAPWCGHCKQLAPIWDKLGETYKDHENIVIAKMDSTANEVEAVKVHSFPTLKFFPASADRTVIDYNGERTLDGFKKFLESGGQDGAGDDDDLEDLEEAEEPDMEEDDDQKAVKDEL
ERp5 inh = inhibitors of human ERp5; Q15084; ERp5 insulin aggregation, absorbance 650 nm, 90 min; inhibition, % at 9.99 µM; 350,000 tested, 0.05% active;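 active means mean replicate inhibition above about 25%, with every replicate also reaching it, limit read from the data, passing the limit was not always enough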
FGF22 binding = FGF22 (human) thermal shift binding; 340,000 tested, 1.5% active; Q9HCT0; recombinant FGF22 thermal shift, SYPRO orange fluorescence; percent of sucrose octasulfate shift, DMSO zero; activity (Tm shift, normalised), % at 9.99 µM;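 active means mean Tm shift, scaled 0 neutral to 100 positive control, at about 1.3% or above, every replicate too, limit read from the data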
FN deposit inh = fibronectin deposition inhibition | AH1F fibroblasts, Alexa488-fibronectin deposition fluorescence, overnight | inhibition, % at 12.6 µM | 350,000 tested, 0.086% active;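 active means mean inhibition across replicates of 30% or more, regardless of how many single replicates reach that level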;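 further: positive control wells lacked labelled fibronectin entirely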
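Schedule: 1 h cell adhesion before compound, then overnight fibronectin incubation; test system: AH1F fibroblast monolayer depositing Alexa488-labelled fibronectin into matrix; quantity: 10000 AH1F cells per well; probe or stimulus: fluorescent fibronectin at 24 nM final; signal: fluorescence, ex 485 nm, em 525 nm; evaluation: percent inhibition as loss of matrix-bound fibronectin fluorescence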
MLL AF4-AF9 inh = MLL-AF4/AF9 protein interaction inhibition | AID 651704 | 350,000 tested, 0.47% active | inhibition, % at 10 µM | P42568 | AlphaScreen, biotin-AF4 peptide binding to FLAG-AF9;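 active means every replicate reaching a set inhibition limit, whatever the replicate mean, cut at about 25% in these data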;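 further: 0% = plate neutral control median and 100% = total signal loss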
ARNT-TACC3 inh = disrupts binding between human ARNT and TACC3; AlphaScreen His-ARNT PAS-B/GST-TACC3 binding, luminescence; TACC3 fragment carries E629A point mutation; inhibition, % at 9.99 µM; 390,000 tested, 0.66% active; AID 623870;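 active means mean inhibition of replicates at least 50% and at least half of replicates each reaching 50%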;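 further: 0% = complete ARNT plus TACC3 wells and 100% = ARNT alone without TACC3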
Numbers without * were called inactive; . = not tested or not shown; + = active, no number.

SMILES	PDI inh	ERp5 inh	FGF22 binding	FN deposit inh	MLL AF4-AF9 inh	ARNT-TACC3 inh
COc1cccc(-c2ccc([C@@H]3[C@H](CO)N4CCCCN(C(=O)NC(C)C)C[C@@H]34)cc2)c1	.	2	.	.	.	5
C/C(=N\NC(=O)C1COc2ccccc2O1)c1ccc(C)o1 (stereo not given)	-1	.	.	1	.	20
O=C(c1cc(-c2ccccc2)on1)N1CCc2ccccc2C1	12	2	0	-7	1	-14
Cc1ccc(SCC(=O)NNC(=O)c2ccccc2)cc1C	-6	3	0	-3	-2	-3
CCN(CC)S(=O)(=O)c1ccc(N/N=C/c2ccc(O)cc2O)nc1	-3	.	.	1	.	46*
O=C(CCl)Nc1nc(-c2ccco2)c(-c2ccco2)s1	62*	8	0	-15	8	-8
Cc1ccccc1S(=O)(=O)N(C)C[C@H]1OCc2cn(nn2)CCCC(=O)N([C@@H](C)CO)C[C@H]1C	.	.	.	3	.	.
COc1cc(NC(=O)CSc2nncn2C)c(C)cc1[N+](=O)[O-]	1	-3	43*	-1	-1	1
N#Cc1c(-c2ccccc2)nc(SCC(=O)Nc2ccccc2F)[nH]c1=O	-5	6	1.9*	-3	-4	-6
CC(=O)Nc1cc2c(cc1Cl)-c1ccc(F)cc1C2O (stereo not given)	-10	-1	44*	-3	0	-2
COc1ccccc1/C=N/Nc1cc(N(C)C)nc(N(C)C)n1	-15	5	0	-1	29*	10
C[C@@H]1CN([C@H](C)CO)C(=O)c2cc(N(C)C)ccc2O[C@@H](C)CCCCO[C@@H]1CN(C)C(=O)Nc1ccc(C(F)(F)F)cc1	.	-1	0	.	13	.
Cc1ccccc1-n1c(N)c(C(=O)Nc2ccc(F)cc2)sc1=S	0	5	1	-4	-2	4
COc1ccc(-c2cn(CC(=O)N3CCN(C)CC3)nn2)cc1OC	.	1	0	.	-4	-7
O=C(C[C@H]1CC[C@H](NS(=O)(=O)c2ccccc2)[C@H](CO)O1)NCCN1CCCCC1	.	-6	0	.	1	4
CC(=O)C1C(c2cn(-c3ccccc3)nc2-c2cccs2)NC(=O)NC1(O)C(F)(F)F (stereo not given)	-5	.	.	.	.	47*
Cc1ccc(S(=O)(=O)Nc2ccc3c(c2)C(=O)N([C@H](C)CO)C[C@H](C)[C@H](CN(C)C(=O)c2ccncc2)OCCCC[C@H](C)O3)cc1	.	.	0	-8	.	-9
COCC(C)n1c(SCC(=O)NC(=O)NCc2ccccc2)nc2ccccc2c1=O (stereo not given)	-7	3	44*	2	1	0
O=C(Cn1cnc([N+](=O)[O-])n1)N/N=C/c1ccc2ccccc2c1	-3	2	44*	-1	2	.
O=C(C[C@H]1C=C[C@H](NC(=O)CN2CCOCC2)[C@H](CO)O1)NC1CCCCC1	.	1	0	-7	-2	-12
O=C(N/N=C/c1cccnc1)c1ccccc1Cl	-1	1	0	1	-1	-7
COCC(=O)N(C)C[C@@H]1Oc2ncc(C#C[C@@H](C)O)cc2C(=O)N([C@@H](C)CO)C[C@@H]1C	.	0	0	7	-1	2
O=C(O)c1cccnc1C(=O)O	.	3	0	.	-21	50*
CC(C)c1nc(SCC(=O)c2ccc(F)cc2)c2ccccc2n1	-5	0	43*	-6	-4	1
CNC(=O)CSc1nc2nn(-c3ccccc3)c(=O)c-2c2n1CCCCC2	-1	6	0	.	5	0
SMILES	PDI inh	ERp5 inh	FGF22 binding	FN deposit inh	MLL AF4-AF9 inh	ARNT-TACC3 inh
O=S(=O)(Nc1cccc2ncccc12)c1cccs1	-3	.	.	.	.	58*
O=C(CCc1nnc(CCCCc2ccccc2)o1)NCCn1cccn1	14	1	43*	-5	-12	.
CCOC(=O)C1CCCN(C(=O)CCNS(=O)(=O)c2ccc(Br)cc2)C1 (stereo not given)	-2	2	0	-8	-3	-3
C[C@H]1CN([C@@H](C)CO)C(=O)Cc2cc(NC(=O)Nc3cccc4ccccc34)ccc2O[C@H]1CN(C)C(=O)Nc1cccc2ccccc12	.	26*	0	.	0	2
C[C@H](CO)N1C[C@H](C)[C@@H](CN(C)CC2CCCCC2)Oc2ccc(NC(=O)Nc3ccc4c(c3)OCO4)cc2CC1=O	.	4	0	.	26*	21
COc1ccc(CCN(C)C(=O)c2cnc(C)cn2)cc1OC	9	4	0	5	-2	+
Cc1ccc(S(=O)(=O)NCC[C@@H]2CC[C@H](NC(=O)c3cccc(F)c3)[C@H](CO)O2)cc1	.	3	0	.	1	22
CN(C1=NC(=O)C(CC(=O)Nc2ccc(Br)cc2)S1)c1ccc(O)cc1 (stereo not given)	61*	.	.	3	.	-7
CCC(=O)Nc1ccc2c(c1)OC[C@H](C)N(CCc1ccccc1)C[C@H](C)[C@@H](OC)CN(C)C2=O	.	-4	1	-7	1	.
CCCNC(=O)N1CC2(CN(C(=O)C3CCOCC3)C2)c2c([nH]c3cc(OC)ccc23)[C@@H]1CO	.	2	0	.	2	.
Cc1ccc(-c2ccc(C(=O)O)o2)cc1Cl	-4	-2	0	-14	27*	-8
CO[C@H]1CN(C)C(=O)c2ccc(NC(=O)C3CC3)cc2OC[C@H](C)N(C(=O)c2ccccc2F)C[C@@H]1C	.	-11	0	-13	0	-9
C[C@H]1CN([C@@H](C)CO)C(=O)c2cc(-c3ccccc3)cnc2O[C@H]1CN(C)Cc1cccnc1	.	-2	0	-36	-4	-1
Cc1[nH]n(-c2ccc(Cl)cc2)c(=O)c1/C=N/c1nnc(-c2ccccc2)s1	-3	.	.	.	.	+
C=CCNC(=O)CC1C(=O)NCCN1Cc1ccc(-c2ccccc2)cc1 (stereo not given)	3	-3	43*	-1	-15	.
O=C1NCCN(Cc2ccc(Cl)c(F)c2)C1CC(=O)N1CCCO1 (stereo not given)	-2	6	43*	-3	-1	.
Cc1cc(-c2csc(NC(=O)c3cc4ccccc4o3)n2)c(C)n1C	-12	.	.	4	.	21

High-throughput results (PubChem)
